# Results as given in PMC8802302 (Journal of Medicinal Chemistry, 2021).
# What was measured:
# DRAK2 = biological target: T1, DRAK2 (Homo sapiens, UniProt O94768); experiment: Eurofins kinase enzymatic radiometric assay; format: biochemical
# T1 sequence (O94768 1-372): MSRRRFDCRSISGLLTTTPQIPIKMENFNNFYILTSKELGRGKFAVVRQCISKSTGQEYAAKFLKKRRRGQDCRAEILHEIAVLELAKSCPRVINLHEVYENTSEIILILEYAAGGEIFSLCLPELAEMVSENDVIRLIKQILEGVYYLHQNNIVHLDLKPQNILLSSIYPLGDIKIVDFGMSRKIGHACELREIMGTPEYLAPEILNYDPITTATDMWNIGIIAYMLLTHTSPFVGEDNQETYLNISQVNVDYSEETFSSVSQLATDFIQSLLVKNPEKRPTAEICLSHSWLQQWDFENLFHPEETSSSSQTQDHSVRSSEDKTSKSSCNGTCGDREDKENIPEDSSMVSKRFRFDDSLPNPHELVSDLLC
# Summary of the method: (§1)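 Radiometric kinase activity assay with ATP at the Km for each kinase. Test compounds were run as 9-point dose–response curves in duplicate to give IC50.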
# ULK2 = biological target: T2, ULK2 (Homo sapiens, UniProt Q8IYT8); experiment: Eurofins kinase enzymatic radiometric assay; format: biochemical
# T2 sequence (Q8IYT8 1-1036): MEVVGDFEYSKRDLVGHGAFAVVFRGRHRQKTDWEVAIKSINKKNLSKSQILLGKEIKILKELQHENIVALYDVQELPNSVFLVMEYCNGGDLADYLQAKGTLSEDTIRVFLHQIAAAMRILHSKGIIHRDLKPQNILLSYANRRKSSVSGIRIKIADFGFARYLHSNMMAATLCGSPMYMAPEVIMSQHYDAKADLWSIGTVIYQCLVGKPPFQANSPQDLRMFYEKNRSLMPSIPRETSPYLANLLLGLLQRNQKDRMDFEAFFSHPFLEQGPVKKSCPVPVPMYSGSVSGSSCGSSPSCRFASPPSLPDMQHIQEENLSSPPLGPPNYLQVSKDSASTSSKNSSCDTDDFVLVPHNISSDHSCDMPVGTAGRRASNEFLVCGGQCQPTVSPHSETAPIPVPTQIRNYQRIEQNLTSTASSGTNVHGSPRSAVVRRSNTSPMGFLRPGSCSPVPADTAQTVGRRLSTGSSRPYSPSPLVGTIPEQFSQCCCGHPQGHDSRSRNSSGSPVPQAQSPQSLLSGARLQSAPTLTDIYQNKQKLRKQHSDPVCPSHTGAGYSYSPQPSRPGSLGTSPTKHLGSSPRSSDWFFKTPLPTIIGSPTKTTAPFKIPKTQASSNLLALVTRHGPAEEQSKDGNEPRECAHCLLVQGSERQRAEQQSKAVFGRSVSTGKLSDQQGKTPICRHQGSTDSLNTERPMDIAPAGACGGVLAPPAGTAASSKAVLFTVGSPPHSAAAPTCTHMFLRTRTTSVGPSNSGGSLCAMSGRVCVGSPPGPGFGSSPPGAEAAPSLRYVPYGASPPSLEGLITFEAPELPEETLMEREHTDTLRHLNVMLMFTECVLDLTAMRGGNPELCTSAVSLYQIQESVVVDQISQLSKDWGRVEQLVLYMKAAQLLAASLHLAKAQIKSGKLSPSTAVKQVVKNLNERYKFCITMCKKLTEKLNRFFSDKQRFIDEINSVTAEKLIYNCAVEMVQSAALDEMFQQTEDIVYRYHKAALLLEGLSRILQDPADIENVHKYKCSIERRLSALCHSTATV
# Summary of the method: as §1
# 16-member kinase panel = experiment: Eurofins custom enzymatic kinase panel, count of kinases inhibited; format: biochemical; conditions: 16-member Eurofins panel, 1 μM
# Summary of the method: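 Radiometric kinase assays were run with ATP at Km. Each test compound was tested at a single concentration of 1 μM, in duplicate, against each panel kinase, with results as percent of control. The count is the number of kinases at ≤ 10 PoC, i.e. inhibited ≥ 90%.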
# [1] = test system: 403 wild-type (WT) human kinases; experiment: DiscoverX scanMAX kinome-wide selectivity screen; format: binding; conditions: 403 WT human kinases; for no. kinases with PoC < 10: DiscoverX scanMAX, 1 μM; for S10 (1 μM): Percentage of screened kinases with PoC values < 10 at 1 μM
# DRAK1 (DRAK1-NLuc) = biological target: T3, DRAK1 (DRAK1-NLuc) (Homo sapiens, UniProt Q9UEE5); experiment: NanoBRET cellular target engagement assay; format: cell-based
# T3 sequence (Q9UEE5 1-414): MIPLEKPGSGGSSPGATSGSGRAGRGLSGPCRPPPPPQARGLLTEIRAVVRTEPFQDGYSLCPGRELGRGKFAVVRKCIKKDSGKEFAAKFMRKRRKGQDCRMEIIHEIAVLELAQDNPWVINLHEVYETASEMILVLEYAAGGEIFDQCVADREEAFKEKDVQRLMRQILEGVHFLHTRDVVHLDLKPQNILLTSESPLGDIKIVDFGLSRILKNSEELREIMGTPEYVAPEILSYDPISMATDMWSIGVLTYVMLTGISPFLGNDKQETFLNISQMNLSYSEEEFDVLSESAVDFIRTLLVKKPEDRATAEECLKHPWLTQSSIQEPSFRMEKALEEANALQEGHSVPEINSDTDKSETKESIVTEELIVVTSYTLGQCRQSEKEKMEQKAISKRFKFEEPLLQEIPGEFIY
# JAK2 = JAK2 (Homo sapiens, UniProt O60674); experiment: Eurofins kinase enzymatic radiometric assay; format: biochemical
# Summary of the method: as §1
# Sequence of JAK2 (O60674 whole entry): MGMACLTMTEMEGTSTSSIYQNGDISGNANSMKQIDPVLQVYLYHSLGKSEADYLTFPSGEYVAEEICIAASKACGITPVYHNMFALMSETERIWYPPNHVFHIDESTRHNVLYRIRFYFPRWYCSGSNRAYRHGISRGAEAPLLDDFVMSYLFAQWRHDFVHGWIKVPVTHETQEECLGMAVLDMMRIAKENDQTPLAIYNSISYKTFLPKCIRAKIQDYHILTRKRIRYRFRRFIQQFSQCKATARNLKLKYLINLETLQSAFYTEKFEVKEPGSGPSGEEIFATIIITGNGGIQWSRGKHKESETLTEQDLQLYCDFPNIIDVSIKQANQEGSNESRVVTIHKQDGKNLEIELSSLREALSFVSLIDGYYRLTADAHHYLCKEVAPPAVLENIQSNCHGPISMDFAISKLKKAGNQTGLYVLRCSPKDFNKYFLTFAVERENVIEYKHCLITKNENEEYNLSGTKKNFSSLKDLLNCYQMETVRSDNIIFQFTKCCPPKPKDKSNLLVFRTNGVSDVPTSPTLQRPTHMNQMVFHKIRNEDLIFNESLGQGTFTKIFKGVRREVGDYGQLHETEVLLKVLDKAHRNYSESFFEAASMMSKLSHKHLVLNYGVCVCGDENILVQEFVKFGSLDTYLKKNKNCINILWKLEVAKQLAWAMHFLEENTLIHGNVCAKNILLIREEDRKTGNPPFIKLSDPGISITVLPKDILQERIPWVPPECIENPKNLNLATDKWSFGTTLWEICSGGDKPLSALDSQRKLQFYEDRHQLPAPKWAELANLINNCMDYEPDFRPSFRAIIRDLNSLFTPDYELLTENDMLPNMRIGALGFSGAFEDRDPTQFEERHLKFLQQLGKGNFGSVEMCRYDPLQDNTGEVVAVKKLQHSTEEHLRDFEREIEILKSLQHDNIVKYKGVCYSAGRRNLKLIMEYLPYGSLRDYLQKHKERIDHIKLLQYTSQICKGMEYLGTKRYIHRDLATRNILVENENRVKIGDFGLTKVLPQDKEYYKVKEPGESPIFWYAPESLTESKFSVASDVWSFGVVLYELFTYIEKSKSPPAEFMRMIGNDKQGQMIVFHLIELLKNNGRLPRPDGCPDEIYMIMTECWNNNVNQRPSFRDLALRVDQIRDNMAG
IC50 (DRAK2) [nM],IC50 (ULK2) [nM],no. kinases ≤ 10 PoC in enzyme panel (16-member kinase panel),"fold loss in potency, enzymatic versus NanoBRET, DRAK1 (DRAK1 (DRAK1-NLuc)) [fold]","DRAK1 NanoBRET IC50 (DRAK1 (DRAK1-NLuc); HEK293, 0.5 μM tracer K-9, n = 1 where no error, SEM n = 3)",IC50 (JAK2) [nM],Structure (SMILES),no. kinases with PoC < 10 [1],S10 (1 μM) [1]
62,1740,1,< 10,submicromolar,–,"Cc1nn(CC(F)(F)F)cc1Nc1ncc(C2CC2)c(NCCCNC(=O)C2CCC2)n1 [Compound 4, N-(3-((5-Cyclopropyl-2-((3-methyl-1-(2,2,2-trifluoroethyl)-1H-pyrazol-4-yl)amino)pyrimidin-4-yl)amino)propyl)cyclobutanecarboxamide]",11,0.027
–,–,0,< 10,–,> 10000,"O=C(NCCCNc1ccnc(Nc2cccc(NC(=O)N3CCCC3)c2)n1)C1CCC1 [Compound 17, N-(3-((4-((3-(Cyclobutanecarboxamido)propyl)amino)pyrimidin-2-yl)amino)phenyl)pyrrolidine-1-carboxamide]",3,0.007
